ChEMBL document CHEMBL4321830, “A Chemical-Intervention Strategy To Circumvent Peptide Hydrolysis by d-Stereoselective Peptidases” (J Med Chem, 2019)
Activity calls are given as the source filed them. The calls are words filed in the database; no cut-off is given here. Where a SMILES comes first, the peptide text is derived from it. [ ]: non-standard residue; d: D form. The star is where a group is joined. d(aIle) = CC[C@H](C)[C@@H](N)C(=O)O; NMeF = CN[C@@H](Cc1ccccc1)C(=O)O; dDab = NCC[C@@H](N)C(=O)O; Octanoyl = CCCCCCCC(=O)*; Dab = NCC[C@H](N)C(=O)O; Aib = CC(C)(N)C(=O)O; Sar = CNCC(=O)O

How the values were obtained:
D-peptidase BogQ = test: Substrate activity at bacterial D-peptidase BogQ expressed in Escherichia coli BL21 assessed as enzyme-mediated compound hydrolysis at 50 uM incubated for 1 hr by UPLC-MS analysis; format: ADME; settings: bacteria; read-out: Activity
Summary of the method: (§1)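 His-purified (Ni-NTA) enzyme from IPTG-induced E. coli BL21 (200 μM IPTG after 15 °C hold). Substrate 50 μM with BogQ 20 nM for 1 h or TriFpep 200 nM for 24 h, 37 °C, in 25% PBS pH 7.4. Quenched with cold methanol, cleavage ratio by UPLC–MS at end point; two independent experiments.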

D-peptidase TriF = test: Substrate activity at Paenibacillus polymyxa CICC10580 D-peptidase TriF expressed in Escherichia coli BL21 assessed as enzyme-mediated compound hydrolysis at 50 uM incubated for 24 hrs by UPLC-MS analysis; format: ADME; settings: read-out: Activity; summary of the method: as §1
Escherichia coli [1] = test: Antibacterial activity against Escherichia coli NCTC 12241 assessed as bacterial growth inhibition by microbroth dilution method; format: functional
Staphylococcus aureus = test: Antibacterial activity against Staphylococcus aureus NCTC 10788 assessed as bacterial growth inhibition by microbroth dilution method; format: functional
[2] = Hemolytic activity in sheep erythrocytes assessed as hemolysis at 200 ug/ml incubated for 30 by spectrophotometry relative to control; format: ADME, cell-based, Ovis aries, Erythrocyte; settings: read-out: Activity
Summary of the method: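 Defibrinated sheep blood washed four times in PBS, resuspended, mixed 1:1 with peptide in PBS (200 μg/mL in well before mixing); 30 min, 37 °C. Diluted, centrifuged, supernatant absorbance at 415 nm. Percent hemolysis relative to 0.1% Triton X-100, PBS blank; triplicate, two independent experiments averaged.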

Escherichia coli [3] = test: Binding affinity to Escherichia coli NCTC 12241 lipid 2 assessed as formation of zone of inhibition at 60 uM incubated for 16 hrs by spot-on-lawn assay
Summary of the method: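 E. coli NCTC 12241 suspended to OD600 ~1.0 in MHB, mixed into molten 0.75% MH soft agar and poured over 1.5% MHA. Peptide (final 60 μM) preincubated at 37 °C with 7 equiv chemically synthesized Gram-positive lipid II, 10 μL spotted alongside peptide alone; 16 h, 37 °C. Loss of inhibition zone indicates lipid II sequestration.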

| SMILES | metabolised at 1 h, 50 µM (D-peptidase BogQ) [%] | metabolised at 24 h, 50 µM (D-peptidase TriF) [%] | MIC (Escherichia coli [1]) [mg/L] | MIC (Staphylococcus aureus) [mg/L] | hemolysis at 0.5 h, 200 ug/ml [2] [%] | Activity (Escherichia coli [3]) |
| --- | --- | --- | --- | --- | --- | --- |
| CCCCCCCC(=O)N[C@@H](C(=O)N[C@@H](C(=O)NCC(=O)N[C@H](CO)C(=O)N[C@H](Cc1c[nH]c2ccccc12)C(=O)N(C)CC(=O)N[C@@H](CCN)C(=O)N[C@H](CCN)C(=O)N(C)[C@@H](Cc1ccccc1)C(=O)N[C@@H](CCC(=O)O)C(=O)N[C@H](C(=O)N[C@@H](C(=O)N[C@@H](C)C(=O)O)C(C)C)C(C)C)C(C)C)C(C)C (Octanoyl-[dV][dV]G[dS][dW][Sar][Dab][dDab][NMeF]EV[dV]A-OH) | 12 | 0 | > 50 | > 50 |  |  |
| CCCCCCCC(=O)N[C@@H](C(=O)N[C@H](CCN)C(=O)NCC(=O)N[C@H](CO)C(=O)N[C@H](Cc1c[nH]c2ccccc12)C(=O)NC(C)(C)C(=O)N[C@@H](CCN)C(=O)N[C@H](CCN)C(=O)N[C@@H](Cc1ccccc1)C(=O)N[C@@H](CCC(=O)O)C(=O)N[C@H](C(=O)N[C@@H](C(=O)N[C@@H](C)C(=O)O)C(C)C)C(C)C)C(C)C (Octanoyl-[dV][dDab]G[dS][dW][Aib][Dab][dDab]FEV[dV]A-OH) |  | 0 | 3.13 | > 50 |  |  |
| CCCCCCCC(=O)N[C@@H](C(=O)N[C@H](CCN)C(=O)NCC(=O)N[C@H](CO)C(=O)N[C@H](Cc1c[nH]c2ccccc12)C(=O)N(C)CC(=O)N[C@@H](CCN)C(=O)N[C@H](CCN)C(=O)N[C@@](C)(Cc1ccccc1)C(=O)N[C@@H](CCC(=O)O)C(=O)N[C@H](C(=O)N[C@@H](C(=O)N[C@@H](C)C(=O)O)[C@@H](C)CC)C(C)C)C(C)C | 40 | 0 | > 50 | > 50 |  |  |
| CCCCCCCC(=O)N[C@@H](C(=O)N[C@H](CCN)C(=O)NCC(=O)N[C@H](CO)C(=O)N[C@H](Cc1c[nH]c2ccccc12)C(=O)N(C)CC(=O)N[C@@H](CCN)C(=O)N[C@H](CCN)C(=O)N(C)[C@@H](Cc1ccccc1)C(=O)N[C@@H](CCC(=O)O)C(=O)N[C@H](C(=O)N[C@@H](C(=O)N[C@@H](C)C(=O)O)[C@@H](C)CC)C(C)C)C(C)C (Octanoyl-[dV][dDab]G[dS][dW][Sar][Dab][dDab][NMeF]EV[d(aIle)]A-OH) | 46 | 0 | 3.13 | > 50 |  |  |
| CCCCCCCC(=O)N[C@@H](C(=O)N[C@H](CCN)C(=O)N(C)CC(=O)N[C@H](CO)C(=O)N[C@H](Cc1c[nH]c2ccccc12)C(=O)N[C@@H](CO)C(=O)N[C@@H](CCN)C(=O)N[C@H](CCN)C(=O)N(C)[C@@H](Cc1ccccc1)C(=O)N[C@@H](CCC(=O)O)C(=O)N[C@H](C(=O)N[C@@H](C(=O)N[C@@H](C)C(=O)O)C(C)C)C(C)C)C(C)C (Octanoyl-[dV][dDab][Sar][dS][dW]S[Dab][dDab][NMeF]EV[dV]A-OH) | < 5 |  | > 50 | > 50 |  |  |
| CCCCCCCC(=O)N[C@@H](C(=O)N[C@H](CCN)C(=O)NCC(=O)N[C@H](CO)C(=O)N[C@H](Cc1c[nH]c2ccccc12)C(=O)N[C@@H](CO)C(=O)N[C@@H](CCN)C(=O)N[C@H](CCN)C(=O)N(C)[C@@H](Cc1ccccc1)C(=O)N[C@@H](CCC(=O)O)C(=O)N[C@H](C(=O)N[C@@H](C(=O)N[C@@H](C)C(=O)O)C(C)C)C(C)C)C(C)C (Octanoyl-[dV][dDab]G[dS][dW]S[Dab][dDab][NMeF]EV[dV]A-OH) | 15 |  | 6.25 | > 50 | 30 | Active |
| CCCCCCCC(=O)N[C@@H](C(=O)N[C@H](CCN)C(=O)NC(C)(C)C(=O)N[C@H](CO)C(=O)N[C@H](Cc1c[nH]c2ccccc12)C(=O)N[C@@H](CO)C(=O)N[C@@H](CCN)C(=O)N[C@H](CCN)C(=O)N[C@@H](Cc1ccccc1)C(=O)N[C@@H](CCC(=O)O)C(=O)N[C@H](C(=O)N[C@@H](C(=O)N[C@@H](C)C(=O)O)C(C)C)C(C)C)C(C)C (Octanoyl-[dV][dDab][Aib][dS][dW]S[Dab][dDab]FEV[dV]A-OH) | > 90 |  | > 50 | > 50 |  |  |
| CCCCCCCC(=O)N[C@@H](C(=O)N[C@H](CCN)C(=O)NCC(=O)N[C@H](CO)C(=O)N[C@H](Cc1c[nH]c2ccccc12)C(=O)N(C)CC(=O)N[C@@H](CCN)C(=O)N[C@H](CCN)C(=O)N[C@@](C)(Cc1ccccc1)C(=O)N[C@@H](CCC(=O)O)C(=O)N[C@H](C(=O)N[C@@H](C(=O)N[C@@H](C)C(=O)O)C(C)C)C(C)C)C(C)C | 39 | 0 | > 50 | > 50 |  |  |
| CCCCCCCC(=O)N[C@@H](C(=O)N[C@H](C)C(=O)NCC(=O)N[C@H](CO)C(=O)N[C@H](Cc1c[nH]c2ccccc12)C(=O)N(C)CC(=O)N[C@@H](CCN)C(=O)N[C@H](CCN)C(=O)N(C)[C@@H](Cc1ccccc1)C(=O)N[C@@H](CCC(=O)O)C(=O)N[C@H](C(=O)N[C@@H](C(=O)N[C@@H](C)C(=O)O)C(C)C)C(C)C)C(C)C (Octanoyl-[dV][dA]G[dS][dW][Sar][Dab][dDab][NMeF]EV[dV]A-OH) | 11 | 0 | > 50 | > 50 |  |  |
| CCCCCCCC(=O)N[C@@H](C(=O)N[C@H](CCN)C(=O)N(C)CC(=O)N[C@H](CO)C(=O)N[C@H](Cc1c[nH]c2ccccc12)C(=O)N[C@@H](CO)C(=O)N[C@@H](CCN)C(=O)N[C@H](CCN)C(=O)N[C@@H](Cc1ccccc1)C(=O)N[C@@H](CCC(=O)O)C(=O)N[C@H](C(=O)N[C@@H](C(=O)N[C@@H](C)C(=O)O)C(C)C)C(C)C)C(C)C (Octanoyl-[dV][dDab][Sar][dS][dW]S[Dab][dDab]FEV[dV]A-OH) | > 90 |  | > 50 | > 50 |  |  |
| CCCCCCCC(=O)N[C@@H](C(=O)N[C@H](CCN)C(=O)NC(C)(C)C(=O)N[C@H](CO)C(=O)N[C@H](Cc1c[nH]c2ccccc12)C(=O)N[C@@H](CO)C(=O)N[C@@H](CCN)C(=O)N[C@H](CCN)C(=O)N(C)[C@@H](Cc1ccccc1)C(=O)N[C@@H](CCC(=O)O)C(=O)N[C@H](C(=O)N[C@@H](C(=O)N[C@@H](C)C(=O)O)C(C)C)C(C)C)C(C)C (Octanoyl-[dV][dDab][Aib][dS][dW]S[Dab][dDab][NMeF]EV[dV]A-OH) | < 5 |  | > 50 | > 50 |  |  |
| CCCCCCCC(=O)N[C@@H](C(=O)N[C@@H](CCN)C(=O)NCC(=O)N[C@H](CO)C(=O)N[C@H](Cc1c[nH]c2ccccc12)C(=O)N[C@@H](CO)C(=O)N[C@@H](CCN)C(=O)N[C@H](CCN)C(=O)N[C@@H](Cc1ccccc1)C(=O)N[C@@H](CCC(=O)O)C(=O)N[C@H](C(=O)N[C@@H](C(=O)N[C@@H](C)C(=O)O)C(C)C)C(C)C)C(C)C (Octanoyl-[dV][Dab]G[dS][dW]S[Dab][dDab]FEV[dV]A-OH) | 60 |  | > 50 | > 50 |  |  |
| CCCCCCCC(=O)N[C@@H](C(=O)N[C@H](CCN)C(=O)NCC(=O)N[C@H](CO)C(=O)N[C@H](Cc1c[nH]c2ccccc12)C(=O)N(C)CC(=O)N[C@@H](CCN)C(=O)N[C@H](CCN)C(=O)N[C@@H](Cc1ccccc1)C(=O)N[C@@H](CCC(=O)O)C(=O)N[C@H](C(=O)N[C@@H](C(=O)N[C@@H](C)C(=O)O)C(C)C)C(C)C)C(C)C (Octanoyl-[dV][dDab]G[dS][dW][Sar][Dab][dDab]FEV[dV]A-OH) |  | 0 | 3.13 | > 50 | 38 | Active |
| CCCCCCCC(=O)N[C@@H](C(=O)N[C@H](CCN)C(=O)NCC(=O)N[C@H](CO)C(=O)N[C@H](Cc1c[nH]c2ccccc12)C(=O)N[C@@H](CO)C(=O)N[C@@H](CCN)C(=O)N[C@H](CCN)C(=O)N[C@@](C)(Cc1ccccc1)C(=O)N[C@@H](CCC(=O)O)C(=O)N[C@H](C(=O)N[C@@H](C(=O)N[C@@H](C)C(=O)O)C(C)C)C(C)C)C(C)C | 39 |  | > 50 | > 50 |  |  |
| CCCCCCCC(=O)N[C@@H](C(=O)N[C@H](CCN)C(=O)NCC(=O)N[C@H](CO)C(=O)N[C@H](Cc1c[nH]c2ccccc12)C(=O)N[C@@H](CO)C(=O)N[C@@H](CCN)C(=O)N[C@H](CCN)C(=O)N[C@@H](Cc1ccccc1)C(=O)N[C@@H](CCC(=O)O)C(=O)N[C@H](C(=O)N[C@@H](C(=O)N[C@@H](C)C(=O)O)C(C)C)C(C)C)C(C)C (Octanoyl-[dV][dDab]G[dS][dW]S[Dab][dDab]FEV[dV]A-OH) | > 90 | 100 | 1.56 | 50 | 53 |  |
